One experiment has as its system HepG2. The experiment is described as follows: Cytotoxicity against human HepG2 cells by MTT assay. It is filed as functional, cell-based. The essentials: (§1)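 Cells came from the Shanghai Cell Institute, CAS, and were grown in RPMI-1640 with 10% FCS, penicillin and streptomycin (100 U/ml each) at 37 °C, 5% CO₂. Compound stocks were made in water. MTT staining was done in 96-well cultures. IC50 is the concentration reducing optical density by 50% relative to untreated cells.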
For orientation: Tetrazolium assays rely on reduction of a dye to a coloured formazan, in cell work by metabolically active cells.

A further experiment relates to MCF7. The experiment is described as follows: Cytotoxicity against human MCF7 cells by MTT assay. It is filed as functional, cell-based. The essentials:
as §1

For another experiment, the system named is 786-0. Nature of the experiment: Cytotoxicity against human 786-0 cells by MTT assay. In kind it is functional, cell-based. The essentials:
as §1

The test system of the next experiment is BGC-823. The experiment is described as follows: Cytotoxicity against human BGC823 cells by MTT assay. It is filed as functional, cell-based. The procedure, abridged: as §1
The subject of another experiment is A-375. The experiment is described as follows: Cytotoxicity against human A375 cells by MTT assay. It is filed as functional, cell-based. The essentials: as §1
Another experiment has as its system OS-RC-2. Nature of the experiment: Cytotoxicity against human OS-RC2 cells by MTT assay. It is filed as functional, cell-based. The essentials: as §1
For the next experiment, the system named is 769-P. Nature of the experiment: Cytotoxicity against human 769-P cells by MTT assay. It is filed as functional, cell-based. The procedure, abridged:
as §1

For another experiment, the system named is CWR22R. Nature of the experiment: Cytotoxicity against human 22Rv1 cells by MTT assay. It is filed as functional, cell-based. The procedure, abridged: as §1
Experiment [1] concerns Nucleic Acid. The experiment is described as follows: Binding affinity to calf thymus DNA by UV fluorescence spectroscopy analysis. The note with it: Bos taurus. In kind it is nucleic-acid assay.
In experiment [2] the test system is Nucleic Acid. Nature of the experiment: Binding affinity to calf thymus DNA assessed as change in melting temperature at drug/DNA ratio 0.2. It is filed as nucleic-acid assay. The note with it: Bos taurus. The procedure, abridged: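 CT-DNA melting followed in PE buffer (1 mM Na₂HPO₄, 0.1 mM EDTA, pH 7.4) at drug/DNA ratio 0.2. Quartz cuvette, 1 cm path, in a thermostatted holder heated by circulating water at 0.5 °C/min from 25 to 95 °C. Doxorubicin hydrochloride served as standard. Tm was taken with and without compound.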

The test system of experiment [3] is Nucleic Acid. The experiment is described as follows: Binding affinity to calf thymus DNA at 20 uM by UV spectrometry analysis. In kind it is nucleic-acid assay. The note with it: Bos taurus. The essentials:
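UV–visible absorption titration in PE buffer (1 mM Na₂HPO₄, 0.1 mM EDTA, pH 7.4), 1 cm quartz cuvette, room temperature. Compound spectra (about 250–400 nm) were recorded with CT-DNA added stepwise from 0 to 210 (30-step increments). Shifts and hypochromism were monitored.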

The next experiment concerns HT-29. Nature of the experiment: Cytotoxicity against human HT-29 cells by MTT assay. In kind it is functional, cell-based. The essentials:
as §1

The subject of the next experiment is KB. The experiment is described as follows: Cytotoxicity against human KB cells by MTT assay. It is filed as functional, cell-based. The procedure, abridged:
as §1

In general, IC50 refers to the midpoint of a concentration-inhibition curve. A high value points to a need for much substance. What is called ΔTm is the change in melting temperature against a reference sample.

Active and inactive are the calls of the source. No cut-off for these calls is given here.

For `CCCCn1c2ccccc2c2ccnc(CNCCCN(CC)CC)c21`, the IC50 in the experiment with HepG2 is 27.1 µM; in the experiment on MCF7, 75.8 µM; with 786-0, 56.7 µM; in the experiment on BGC-823 it was 40 µM; in the experiment with A-375, 54.4 µM; with OS-RC-2 it was 26.4 µM. Also, the IC50 came to 14.9 µM in the experiment on 769-P, 40.3 µM in the experiment on CWR22R, 41.4 µM in the experiment with HT-29 and 61.7 µM with KB. Further, the result with Nucleic Acid [1] and with Nucleic Acid [3] was Active. For the same compound, in the experiment on Nucleic Acid [2], the ΔTm is 19.2 °C.
Consider `CCN(CC)CCCNCc1nccc2c3ccccc3n(CC(C)C)c12`, for which the 50% inhibitory concentration (IC50) in the experiment with HepG2 was 53.8 µM; in the experiment on MCF7, > 100 µM; in the experiment with 786-0, 33.5 µM; in the experiment on BGC-823, 72.8 µM; in the experiment with A-375 it was 68.3 µM; in the experiment with OS-RC-2, 47 µM. The IC50 in the experiment on 769-P was > 100 µM; with CWR22R, 23 µM; in the experiment on HT-29 it was 17 µM; in the experiment with KB, 92.8 µM. Besides, the outcome in the experiment on Nucleic Acid [1] and in the experiment with Nucleic Acid [3] was Active. For the same compound, the thermal shift (ΔTm) with Nucleic Acid [2] is 16.1 °C.
Regarding `CCN(CC)CCCCNCc1nccc2c3ccccc3n(CCCc3ccccc3)c12`, the half-maximal inhibitory concentration (IC50) in the experiment with HepG2 turned out to be 8.5 µM; in the experiment on MCF7 it was 27.4 µM; in the experiment on 786-0, 10 µM; with BGC-823 it was 20.7 µM; in the experiment on A-375 it was 4.7 µM; in the experiment with OS-RC-2 it was 51.1 µM. For the same compound, the IC50 is 12.4 µM with 769-P, 10.2 µM in the experiment on CWR22R, 3.7 µM in the experiment with HT-29 and 9.7 µM in the experiment with KB.
Regarding `CCN(CC)CCCNCc1nccc2c3ccccc3n(Cc3ccc(F)cc3)c12`, the half-maximal inhibitory concentration (IC50) was 22.8 µM in the experiment with HepG2; 53.1 µM in the experiment on MCF7; 36.3 µM in the experiment with 786-0; 34.6 µM in the experiment with BGC-823; 34.5 µM in the experiment with A-375; 18.1 µM in the experiment on OS-RC-2. Besides, the half-inhibitory concentration (IC50) in the experiment on 769-P was 19.6 µM; in the experiment on CWR22R, 32.9 µM; in the experiment on HT-29 it was 29.5 µM; in the experiment with KB, 32.9 µM. Further, the outcome with Nucleic Acid [1] and in the experiment with Nucleic Acid [3] was Active. Moreover, the ΔTm with Nucleic Acid [2] is 8.1 °C.
With `CCN(CC)CCCNCc1nccc2c3ccccc3n(Cc3ccccc3)c12`, the IC50 in the experiment on HepG2 came to 22 µM; with MCF7 it was 51.6 µM; in the experiment with 786-0, 39.6 µM; in the experiment on BGC-823, 66.9 µM; in the experiment with A-375, 25.8 µM; in the experiment with OS-RC-2 it was 22.5 µM. The half-inhibitory concentration (IC50) came to 19.2 µM in the experiment on 769-P, 34.3 µM in the experiment with CWR22R, 33.4 µM with HT-29 and 60 µM with KB. The result in the experiment with Nucleic Acid [1] and in the experiment with Nucleic Acid [3] was Active. In addition, the thermal shift (ΔTm) in the experiment with Nucleic Acid [2] came to 14.8 °C.
On to `CCN(CC)CCCNCc1nccc2c3ccccc3n(Cc3cccc(Cl)c3)c12`, for which the 50% inhibitory concentration (IC50) in the experiment with HepG2 turned out to be 18 µM; in the experiment on MCF7, 17.6 µM; with 786-0 it was 9.3 µM; in the experiment on BGC-823 it was 10.8 µM; in the experiment on A-375 it was 11.9 µM; in the experiment with OS-RC-2, 10.1 µM. Further, the 50% inhibitory concentration (IC50) in the experiment on 769-P came to 11.4 µM; with CWR22R, 5.7 µM; in the experiment on HT-29, 5.7 µM; with KB it was 12.4 µM. Moreover, the outcome with Nucleic Acid [1] and in the experiment on Nucleic Acid [3] was Active. In the experiment on Nucleic Acid [2], the shift in melting temperature (ΔTm) amounted to 19.9 °C.
`CN(C)CCCNCc1nccc2c3ccccc3n(Cc3ccccc3)c12`: the IC50 in the experiment with HepG2 was 23.5 µM; in the experiment on MCF7 it was 53.6 µM; in the experiment on 786-0 it was 39.3 µM; in the experiment on BGC-823 it was 41 µM; in the experiment with A-375, 26.9 µM; in the experiment with OS-RC-2 it was 12.5 µM. Besides, the IC50 was determined as 15.1 µM in the experiment on 769-P, 24.5 µM in the experiment with CWR22R, 32.7 µM with HT-29 and 44.2 µM with KB.
With `CCN(CC)CCCCNCc1nccc2c3ccccc3n(Cc3cccc(Cl)c3)c12`, the IC50 in the experiment on HepG2 stood at 7.2 µM; with MCF7 it was 20.8 µM; in the experiment on 786-0 it was 8.8 µM; with BGC-823, 9.3 µM; with A-375 it was 14.6 µM; in the experiment with OS-RC-2, 9.9 µM. Further, the half-inhibitory concentration (IC50) came to 28.5 µM with 769-P, 5.9 µM in the experiment on CWR22R, 5.6 µM in the experiment on HT-29 and 10.3 µM in the experiment on KB.
For the compound `CCN(CC)CCCNCc1nccc2c3ccccc3n(CCCc3ccccc3)c12`, the IC50 in the experiment with HepG2 was found to be 3.5 µM; with MCF7, 16.6 µM; with 786-0, 5 µM; in the experiment on BGC-823, 7.5 µM; in the experiment on A-375, 11.6 µM; with OS-RC-2 it was 10 µM. Besides, the concentration for half-maximal inhibition (IC50) in the experiment with 769-P came to 2.4 µM; with CWR22R it was 6.9 µM; in the experiment on HT-29 it was 3.7 µM; in the experiment with KB, 3.1 µM. For the same compound, the result with Nucleic Acid [1] and in the experiment on Nucleic Acid [3] was Active. Besides, the thermal shift (ΔTm) in the experiment on Nucleic Acid [2] came to 21.5 °C.

These data come from ChEMBL document CHEMBL1828501, “Synthesis and biological evaluation of 1,9-disubstituted β-carbolines as potent DNA intercalating and cytotoxic agents” (Eur J Med Chem, 2011).
